# Laboratory results published in PMC3132207 (Journal of medicinal chemistry, 2011).
# Tests used:
# [1] = biological target: heteromeric rod CNG channels consisting of CNGA1 and CNGB1 subunits (Bos taurus, UniProt Q00194+Q28181); assay type: cell-based; conditions: 20 µM blocker, Vm = +50 mV
# chymotrypsin = chymotrypsin (Bos taurus, UniProt P00766); assay: In vitro hydrolysis by chymotrypsin; assay type: in vitro ADME; conditions: 50 µM compound, 37 °C
# In short: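 Hydrolysis was followed by diode-array UV absorbance at the product peak wavelength, starting on compound addition. Runs were in triplicate. Enzyme activity was confirmed separately with 90 µM 4-nitrophenyl acetate in 0.1 M HEPES, pH 6.5, 37 °C, read at 404 nm for 10 min.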
# proteinase K = proteinase K (Parengyodontium album, UniProt P06873); assay: In vitro hydrolysis by proteinase K; assay type: in vitro ADME, Engyodontium album; conditions: 50 µM compound, 37 °C
# [2] = biological target: butyrylcholinesterase purified from human blood serum (Homo sapiens, UniProt P06276); assay: In vitro hydrolysis by serum cholinesterase; assay type: in vitro ADME; conditions: even after 24 h incubations
# butyrylcholinesterase purified from human blood serum, sequence (P06276 29-602): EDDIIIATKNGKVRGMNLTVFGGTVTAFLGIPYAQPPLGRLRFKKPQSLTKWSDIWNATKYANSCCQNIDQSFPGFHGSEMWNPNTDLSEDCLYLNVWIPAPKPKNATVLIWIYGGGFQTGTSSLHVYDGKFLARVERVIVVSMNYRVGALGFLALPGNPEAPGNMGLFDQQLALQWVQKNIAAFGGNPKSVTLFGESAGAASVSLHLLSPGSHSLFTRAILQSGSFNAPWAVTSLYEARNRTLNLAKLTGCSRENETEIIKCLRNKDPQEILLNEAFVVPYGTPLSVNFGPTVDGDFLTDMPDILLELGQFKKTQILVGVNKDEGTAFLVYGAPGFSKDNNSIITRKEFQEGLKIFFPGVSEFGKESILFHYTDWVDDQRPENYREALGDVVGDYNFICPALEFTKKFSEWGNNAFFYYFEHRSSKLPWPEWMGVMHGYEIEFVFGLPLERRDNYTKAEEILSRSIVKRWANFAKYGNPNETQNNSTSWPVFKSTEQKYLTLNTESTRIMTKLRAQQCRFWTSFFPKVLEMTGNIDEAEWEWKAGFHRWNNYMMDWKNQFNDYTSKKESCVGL
# proteinase K, sequence (P06873 106-384): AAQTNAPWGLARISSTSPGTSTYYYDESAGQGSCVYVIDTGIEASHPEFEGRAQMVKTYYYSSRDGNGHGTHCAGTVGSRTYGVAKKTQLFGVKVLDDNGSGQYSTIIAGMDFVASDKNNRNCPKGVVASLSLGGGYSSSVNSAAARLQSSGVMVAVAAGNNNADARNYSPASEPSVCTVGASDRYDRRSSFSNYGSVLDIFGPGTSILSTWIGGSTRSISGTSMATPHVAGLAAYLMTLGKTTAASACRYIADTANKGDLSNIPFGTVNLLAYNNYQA
# heteromeric rod CNG channels consisting of CNGA1 and CNGB1 subunits, sequence (Q00194 whole entry): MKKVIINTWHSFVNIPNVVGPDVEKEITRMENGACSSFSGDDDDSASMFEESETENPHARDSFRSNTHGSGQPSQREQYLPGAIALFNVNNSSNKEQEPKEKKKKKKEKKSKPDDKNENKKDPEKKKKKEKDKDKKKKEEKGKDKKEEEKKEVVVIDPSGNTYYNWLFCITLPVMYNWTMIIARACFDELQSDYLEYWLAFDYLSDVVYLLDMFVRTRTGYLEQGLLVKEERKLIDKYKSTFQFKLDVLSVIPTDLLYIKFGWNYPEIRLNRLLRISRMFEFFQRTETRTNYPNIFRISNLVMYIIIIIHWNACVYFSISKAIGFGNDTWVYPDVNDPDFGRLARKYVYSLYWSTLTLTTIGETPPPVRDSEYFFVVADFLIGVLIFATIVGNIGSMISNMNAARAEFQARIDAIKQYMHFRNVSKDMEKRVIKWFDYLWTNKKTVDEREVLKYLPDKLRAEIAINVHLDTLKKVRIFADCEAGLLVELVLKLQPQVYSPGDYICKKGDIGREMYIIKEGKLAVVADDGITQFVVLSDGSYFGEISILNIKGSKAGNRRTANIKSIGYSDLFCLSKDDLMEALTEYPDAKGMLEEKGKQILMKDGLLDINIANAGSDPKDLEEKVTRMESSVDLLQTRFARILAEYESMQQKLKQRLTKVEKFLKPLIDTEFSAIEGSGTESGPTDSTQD
# heteromeric rod CNG channels consisting of CNGA1 and CNGB1 subunits, sequence (Q28181 whole entry): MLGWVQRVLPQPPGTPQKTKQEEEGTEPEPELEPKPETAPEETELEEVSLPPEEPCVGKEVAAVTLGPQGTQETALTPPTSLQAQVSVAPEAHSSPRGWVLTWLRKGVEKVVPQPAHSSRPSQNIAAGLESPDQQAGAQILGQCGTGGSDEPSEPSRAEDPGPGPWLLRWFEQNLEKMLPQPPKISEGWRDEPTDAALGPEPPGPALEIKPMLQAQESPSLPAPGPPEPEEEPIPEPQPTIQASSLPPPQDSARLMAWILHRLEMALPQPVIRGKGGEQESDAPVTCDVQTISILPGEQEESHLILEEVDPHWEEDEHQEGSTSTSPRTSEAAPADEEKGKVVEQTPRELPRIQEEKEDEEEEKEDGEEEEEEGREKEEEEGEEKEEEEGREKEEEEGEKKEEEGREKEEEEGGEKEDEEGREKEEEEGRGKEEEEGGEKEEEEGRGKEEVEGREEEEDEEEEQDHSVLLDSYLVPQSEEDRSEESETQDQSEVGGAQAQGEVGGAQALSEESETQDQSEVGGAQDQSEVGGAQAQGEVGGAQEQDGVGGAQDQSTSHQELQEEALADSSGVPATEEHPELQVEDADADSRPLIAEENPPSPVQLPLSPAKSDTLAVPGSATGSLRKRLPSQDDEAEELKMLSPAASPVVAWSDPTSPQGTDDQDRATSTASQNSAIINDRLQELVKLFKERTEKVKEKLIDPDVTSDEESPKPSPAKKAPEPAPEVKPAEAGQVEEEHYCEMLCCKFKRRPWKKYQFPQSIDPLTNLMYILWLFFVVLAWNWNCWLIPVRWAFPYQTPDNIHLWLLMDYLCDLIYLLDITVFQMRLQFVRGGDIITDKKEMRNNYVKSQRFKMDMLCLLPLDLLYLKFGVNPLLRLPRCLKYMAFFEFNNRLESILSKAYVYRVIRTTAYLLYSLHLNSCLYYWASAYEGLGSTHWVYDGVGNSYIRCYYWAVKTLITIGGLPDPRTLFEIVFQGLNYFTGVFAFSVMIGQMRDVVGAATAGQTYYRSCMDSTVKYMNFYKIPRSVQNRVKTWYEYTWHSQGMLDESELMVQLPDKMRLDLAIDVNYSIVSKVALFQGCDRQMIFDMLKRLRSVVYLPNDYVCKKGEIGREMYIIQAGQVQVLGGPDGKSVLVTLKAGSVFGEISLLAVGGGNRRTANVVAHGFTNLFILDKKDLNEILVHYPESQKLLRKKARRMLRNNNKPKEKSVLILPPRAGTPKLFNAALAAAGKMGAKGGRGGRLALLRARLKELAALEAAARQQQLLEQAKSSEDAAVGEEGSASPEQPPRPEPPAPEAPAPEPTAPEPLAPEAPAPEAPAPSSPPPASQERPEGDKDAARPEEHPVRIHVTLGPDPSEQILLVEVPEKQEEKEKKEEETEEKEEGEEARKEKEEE
SMILES,block of 2 mM cGMP-induced currents [1],hydrolysis by chymotrypsin (chymotrypsin),hydrolysis by proteinase K (proteinase K),hydrolysis product detection by butyrylcholinesterase [2]
COc1ccc([C@H]2Sc3ccccc3N(CCN(C)C)C(=O)[C@H]2OC(C)=O)cc1 (relative stereo) [l-cis-diltiazem],74.2 ± 5.8%,–,–,–
"CCCCNc1ccc(C(=O)NCCN(C)C)cc1 [Compound 6, 4-(Butylamino)-N-(2-(dimethylamino)ethyl)benzamide]",–,resistant,resistant,–
"CCCCCCCCNc1ccc(C(=O)NCCN(C)C)cc1 [Compound 7, 4-(Octylamino)-N-(2-(dimethylamino)ethyl)benzamide]",–,resistant,resistant,–
"CCCCNc1ccc(C(=S)NCCN(C)C)cc1 [Compound 8, 4-(Butylamino)-N-(2-(dimethylamino)ethyl)benzothioamide]",–,completely resistant,completely resistant,much too stable for our system to detect any hydrolysis product
"CCCCCCCCNc1ccc(C(=S)NCCN(C)C)cc1 [Compound 9, 4-(Octylamino)-N-(2-(dimethylamino)ethyl)benzothioamide]",–,completely resistant,completely resistant,much too stable for our system to detect any hydrolysis product
